According to ChEMBL document CHEMBL4024789, “Neutral Porphyrin Derivative Exerts Anticancer Activity by Targeting Cellular Topoisomerase I (Top1) and Promotes Apoptotic Cell Death without Stabilizing Top1-DNA Cleavage Complexes” (J Med Chem, 2018):
The source made the active and inactive calls. The rule behind the calls is not given here.

Legend:
[1] = tested on: MCF7; test: Induction of DNA strand breaks in human MCF7 cells at 20 uM after 12 hrs in presence of ROS inhibitor NAC by alkaline comet assay relative to control; type: functional, cell-based
How it was run: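 MCF7 cells treated 12 h, with or without 30 min pretreatment with NAC (10 mM). Strand breaks measured by alkaline comet assay; mean comet tail calculated for 20–25 cells (average ± SEM).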

[2] = Cytotoxicity against human NIH:OVCAR3 cells assessed as reduction in cell viability by MTT assay; type: functional, cell-based; settings: OVCAR-3
How it was run: (§1)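 Survival of each cell line measured across a range of compound concentrations. Percent inhibition of viability at each concentration calculated against untreated control and IC50 estimated. MEFs were TDP1+/+ and TDP1–/– primary cells. Mean ± SD of at least three experiments in duplicate.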

[3] = tested on: MCF7; test: Induction of ROS accumulation in human MCF7 cells at 10 uM by CM-H2DCFDA dye based spectrofluorometric method; type: functional, cell-based; settings: TDE = time-dependent effect
How it was run: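 MCF7 cells treated with 10 μM for the indicated times, with 0.2% DMSO as vehicle control, or pretreated with NAC (10 mM) for 30 min. ROS read as DCF fluorescence from CM-H2DCFDA. Mean ± SD of three independent experiments.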

[4] = target: T1, DNA topoisomerase 1 (Homo sapiens) (UniProt P11387); test: Inhibition of recombinant human topoisomerase-1 expressed in baculovirus infected sf9 cells at 1 uM using supercoiled pBS SK(+) DNA as substrate after 15 mins by ethidium bromide staining based agarose gel electrophoresis method relative to control
T1 sequence (whole entry): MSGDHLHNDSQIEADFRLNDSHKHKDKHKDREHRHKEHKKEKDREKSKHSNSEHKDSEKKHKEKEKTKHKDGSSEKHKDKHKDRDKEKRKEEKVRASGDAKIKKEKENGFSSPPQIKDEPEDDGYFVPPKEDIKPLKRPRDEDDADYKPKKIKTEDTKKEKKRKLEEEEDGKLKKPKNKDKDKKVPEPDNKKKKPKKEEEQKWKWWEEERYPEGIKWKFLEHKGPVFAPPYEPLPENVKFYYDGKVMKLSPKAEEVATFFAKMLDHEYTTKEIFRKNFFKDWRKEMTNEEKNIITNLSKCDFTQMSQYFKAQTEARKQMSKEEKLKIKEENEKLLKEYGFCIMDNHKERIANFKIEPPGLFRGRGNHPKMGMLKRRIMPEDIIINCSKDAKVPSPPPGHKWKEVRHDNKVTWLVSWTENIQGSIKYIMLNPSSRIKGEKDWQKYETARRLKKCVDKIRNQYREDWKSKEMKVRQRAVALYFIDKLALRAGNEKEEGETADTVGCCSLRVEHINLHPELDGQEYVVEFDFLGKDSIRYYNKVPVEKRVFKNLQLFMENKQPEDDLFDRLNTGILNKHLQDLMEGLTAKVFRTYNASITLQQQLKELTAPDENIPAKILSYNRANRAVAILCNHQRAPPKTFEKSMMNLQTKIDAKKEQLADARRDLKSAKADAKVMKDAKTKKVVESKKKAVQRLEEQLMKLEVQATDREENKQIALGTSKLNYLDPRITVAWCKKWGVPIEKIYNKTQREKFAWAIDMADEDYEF
How it was run: (§2)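 Relaxation assay: 90 fmol supercoiled pBS (SK+) DNA with 30 fmol recombinant Top1 (Sf-9/baculovirus). Compound either preincubated with Top1 for 5 min before DNA addition, or added simultaneously with DNA; then 37 °C for 15 min. Vehicle 2% DMSO. Read on 1% agarose gel. EC50 from mean ± SD of three experiments.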

[5] = tested on: MEF; test: Cytotoxicity against TDP1+/+ MEF assessed as reduction in cell viability by MTT assay; type: cell-based; settings: Mus musculus; how it was run: as §1
[6] = tested on: MCF7; test: Cytotoxicity against human MCF7 cells assessed as reduction in cell viability up to 10 uM in presence of CPT by MTT assay; type: functional, cell-based
How it was run: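 MCF7 cells pretreated with CPT (5 μM) for 12 h, then compound added at a range of concentrations. Viability inhibition calculated relative to control and IC50 estimated. Mean ± SD, at least three experiments in duplicate.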

[7] = target: T1, DNA topoisomerase 1 (Homo sapiens); test: Induction of proteasome-mediated topoisomerase-1 degradation in human MCF7 cells at 10 uM by Western blot method; type: cell-based; settings: TDE = time-dependent effect
How it was run: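 Whole-cell extracts of MCF7 cells treated with 10 μM for the indicated times, or preincubated with MG132 (100 nM) for 4 h before 12 h compound exposure. Top1 detected by Western blot with mouse monoclonal anti-Top1 (C21).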

[8] = target: T1, DNA topoisomerase 1 (Homo sapiens); test: Inhibition of recombinant human EGFP-tagged topoisomerase-1- DNA cleavage complex formation at 20 uM after 10 mins by FRAP assay
How it was run: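 FRAP in living MCF7 cells transiently expressing EGFP-human Top1, 37 °C chamber. Treatment was CPT 5 μM or compound 20 μM for 10 min, or CPT for 10 min then compound for 10 min. A subnuclear spot was bleached for 30 ms at 488 nm; curves normalized to the prebleach signal.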

[9] = target: T2, DNA topoisomerase 1 (Homo sapiens, UniProt P11387); test: Binding affinity to recombinant human topoisomerase-1 expressed in baculovirus infected sf9 cells by spectrofluorimetric method
T2 sequence (P11387 whole entry): T1 sequence (whole entry)
How it was run: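 Purified Top1 (200 nM) incubated with compound at 0–11 μM, 25 °C, 10 min. Tryptophan emission read at 350 nm (ex 295 nm). Fraction bound B = (F0 – F)/Fmax, with Fmax taken from a double-reciprocal 1/(F0 – F) vs 1/[X] plot; KD derived from this. Mean ± SD, n=3.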

[10] = target: T1, DNA topoisomerase 1 (Homo sapiens); test: Reversible inhibition of recombinant human topoisomerase-1 expressed in baculovirus infected sf9 cells at 1 uM using supercoiled pBS SK(+) DNA as substrate preincubated for 5 mins followed by substrate addition and subsequent 40 fold compound dilution measured after 15 mins by ethidium bromide staining based agarose gel electrophoresis method
How it was run: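 Recombinant Top1 (100 fmol) preincubated with 1 μM compound for 5 min at 37 °C in relaxation buffer. Mixture diluted 5-, 10-, 20- or 40-fold (final 0.2–0.025 μM), then 50 fmol pBS (SK+) DNA added and incubated 15 min at 37 °C. Three repeats performed.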

[11] = target: T1, DNA topoisomerase 1 (Homo sapiens); test: Inhibition of topoisomerase-1- genomic DNA cleavage complex in human MCF7 cells at 20 uM after 12 hrs by ICE assay; type: cell-based
How it was run: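 ICE bioassay in MCF7 cells. Treatment was CPT (10 μM) or compound (20 μM) for 12 h, or CPT for 6 h then compound for a further 6 h. Genomic DNA (0.5–4 μg) probed with anti-Top1 antibody. Quantified with n = 3, ± SEM, t test.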

[12] = target: T2, DNA topoisomerase 1; test: Inhibition of recombinant human topoisomerase-1 expressed in baculovirus infected sf9 cells using supercoiled pBS SK(+) DNA as substrate after 15 mins by ethidium bromide staining based agarose gel electrophoresis method; how it was run: as §2
[13] = target: T1, DNA topoisomerase 1 (Homo sapiens); test: Ratio of compound effect for inhibition of recombinant human topoisomerase-1 expressed in baculovirus infected sf9 cells preincubated for 5 mins followed by substrate addition to compound effect for recombinant human topoisomerase-1 expressed in baculovirus infected sf9 cells simultaneously incubated with substrate
How it was run: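 Recombinant human Top1 purified from baculovirus-infected Sf-9 cells; 30 fmol enzyme with 90 fmol supercoiled pBS (SK+) DNA (3:1 molar ratio) in relaxation buffer. Compound either preincubated with enzyme 5 min before DNA, or added simultaneously; then 37 °C, 15 min. Relaxation on 1% agarose; % inhibition quantified, EC50 from three experiments (mean ± SD).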

inhibition [4]: 35 to 40%
Activity [7]: Tde
inhibition [8]: Active
Kd [9]: 0.381 µM
inhibition [10]: Active
inhibition [11]: Active
EC50 [12]: 1.47 µM
Ratio [13]: 2 to 3
Compound: CN(C)c1ccc(-c2c3nc(c(-c4ccc(N(C)C)cc4)c4ccc([nH]4)c(-c4ccc(C(=O)O)cc4)c4nc(c(-c5ccc(C(=O)O)cc5)c5ccc2[nH]5)C=C4)C=C3)cc1
Activity [1]: inactive
IC50 [2]: 5.19 µM
Activity [3]: Tde
IC50 [5]: > 10 µM
Activity [6]: inactive
